Experimental findings from the array DNA melting data of Ke et al. (doi:10.1101/2024.01.08.574731) are described below.

Series [1] can be described thus: folding enthalpy; higher = less favourable; fluorescence melt of hairpins on a sequencing array, two-state fit. As to conditions: sodium 0.088 M. Summed up: (§1)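 Cy3 signals were normalised both to pre-quench Cy3 and to control constructs. They came from library hairpins carrying annealed Cy3 and quencher oligos on a sequenced MiSeq flow cell, imaged in 50 mM Na-HEPES pH 8.0, 25 mM NaCl, in 2.5 °C steps up to 60 °C. Bootstrapped two-state fits gave melting temperature and folding enthalpy, and four replicates were combined by inverse variance. Fitted temperatures were then raised by 9.35 °C to match UV melts.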

Series [2] is described as follows: melting temperature; fluorescence melt of hairpins on a sequencing array, two-state fit, raised by 9.35 °C to match UV melts. The following applies: sodium 0.088 M. Put shortly: as §1

In the case of GATCCTTTTGAGGATC ((((((....)))))), the folding enthalpy in series [1] was -154 kJ/mol. Also, in series [2], the Tm was determined as 54.1 °C.

CGATTCCGGAAACGGTCG (((..(((....)))))): the folding enthalpy in series [1] was -116 kJ/mol. Moreover, the Tm in series [2] was 36.2 °C.

Regarding GTGTGGGGAAACCCGCAC (((.(((....))).))), the folding enthalpy in series [1] was -148 kJ/mol. Besides, the Tm in series [2] is 59.7 °C.

As for GTGATCGAAAGATATCAC ((((((....)))..))), the folding enthalpy in series [1] was -75.5 kJ/mol. Besides, in series [2], the Tm was determined as 34.5 °C.

With GAGTAAGGAAACTTACCC (.(((((....))))).), the folding enthalpy in series [1] was -61.1 kJ/mol. Moreover, the Tm in series [2] is 28.4 °C.

For the sequence GTCGGCACGAAAGTGGAC (((..(((....)))))), the folding enthalpy in series [1] is -51.6 kJ/mol. For the same sequence, in series [2], the Tm is 34.7 °C.

As for GATCGGGGAACCGATC ((((((....)))))), the folding enthalpy in series [1] is -143 kJ/mol. The Tm in series [2] was found to be 65.3 °C.

On to GATCCTCTTGAGGATC ((((((....)))))), for which the folding enthalpy in series [1] is -171 kJ/mol. In series [2], the Tm came out at 61.3 °C.

For GAGATGCGAAAGCACTC (((.(((....)))))), the folding enthalpy in series [1] was -80.5 kJ/mol. For the same sequence, the Tm in series [2] is 48.4 °C.

On to GGTCTGGGAAACCAGACC (((((((....))))))), for which the folding enthalpy in series [1] is -197 kJ/mol. Further, in series [2], the Tm was 67.7 °C.

On to GATCCTCTCGAGGATC ((((((....)))))), for which the folding enthalpy in series [1] is -177 kJ/mol. Further, the Tm in series [2] was determined as 58 °C.

Turning to GAAGGGACGAAAGTCTTC (((..(((....)))))), the folding enthalpy in series [1] is -49.4 kJ/mol. Further, the Tm in series [2] was 26.7 °C.

As for GTATCACGAAAGTGCTAC (((.(((....))).))), the folding enthalpy in series [1] was -95.1 kJ/mol. Besides, in series [2], the Tm was 41.1 °C.

As for GTGGGAGGAAACTCCTAC ((.((((....)))).)), the folding enthalpy in series [1] is -105 kJ/mol. In addition, the Tm in series [2] is 46.8 °C.

In the case of GGGCAGGGAAACCCACCC (((..((....))..))), in series [1], the folding enthalpy was -103 kJ/mol. In addition, the Tm in series [2] came out at 34.8 °C.

Regarding GTCTCTGGAAACAGAGGC (.(((((....))))).), in series [1], the folding enthalpy is -110 kJ/mol. The Tm in series [2] was determined as 49.5 °C.

In the case of GCTAAGCGAAAGCGTTGC ((.(.((....)).).)), the folding enthalpy in series [1] is -83.6 kJ/mol. Further, the Tm in series [2] was 53.4 °C.

For GTGGTGGGAAACCGCTAC ((.(.((....)).).)), the folding enthalpy in series [1] is -80.9 kJ/mol. Moreover, the Tm in series [2] is 46.7 °C.

Regarding CTTTGGAAACAAAG (((((....))))), the folding enthalpy in series [1] was -93.9 kJ/mol. For the same sequence, the Tm in series [2] was 37.1 °C.

For the sequence GTGTCTGGAAACAGACAC (((((((....))))))), in series [1], the folding enthalpy is -167 kJ/mol. The Tm in series [2] is 66.5 °C.

Consider GGCGAGGGAAACCCCGCC ((((.((....)).)))), for which, in series [1], the folding enthalpy was -196 kJ/mol. The Tm in series [2] amounted to 57.9 °C.

Consider GTCCTGGCGAAAGCCGAC (((..(((....)))))), for which the folding enthalpy in series [1] was -39.5 kJ/mol. The Tm in series [2] stood at 32.9 °C.

GTGCAAGGAAACTCGCAC ((((.((....)).)))): the folding enthalpy in series [1] is -133 kJ/mol. In series [2], the Tm turned out to be 45.1 °C.

For the sequence GCTTCCGGAAACGGAAAC (.(((((....))))).), in series [1], the folding enthalpy was -61.5 kJ/mol. The Tm in series [2] is 40.5 °C.

Regarding GGGGGTCGAAAGACTCCC (((.(((....))).))), the folding enthalpy in series [1] was -182 kJ/mol. In series [2], the Tm came to 63.4 °C.

On to GCGATAGGAAACTATCGC (((((((....))))))), for which the folding enthalpy in series [1] is -240 kJ/mol. Moreover, the Tm in series [2] came to 65.9 °C.

Consider GCAACCGAAAGGTGCTGC ((((((....)))..))), for which, in series [1], the folding enthalpy was -98.4 kJ/mol. Further, the Tm in series [2] stood at 57.1 °C.

As for GACATCGGAAACGATGCC (.(((((....))))).), the folding enthalpy in series [1] was -52.3 kJ/mol. Besides, in series [2], the Tm came out at 44.9 °C.

As for GGGCACACGAAAGTGCCC (((..(((....)))))), the folding enthalpy in series [1] was -127 kJ/mol. In series [2], the Tm was determined as 67.3 °C.

Consider CGAGCGGAAACGCTCTCG ((((((....)))..))), for which the folding enthalpy in series [1] was -35.4 kJ/mol. In addition, the Tm in series [2] turned out to be 40.5 °C.

For GCCATGCCGAAAGGCGGC (((..(((....)))))), the folding enthalpy in series [1] was -77.7 kJ/mol. Further, the Tm in series [2] worked out at 59.2 °C.

For the sequence GAGTACGAAAGTATACTC ((((((....)))..))), in series [1], the folding enthalpy is -82.3 kJ/mol. Besides, the Tm in series [2] came out at 34.4 °C.

Turning to GAGCGTGGAAACACGTTC ((.((((....)))).)), the folding enthalpy in series [1] was -103 kJ/mol. Besides, in series [2], the Tm is 52.5 °C.

For the sequence GACCGAGGAAACTTGGTC ((((.((....)).)))), the folding enthalpy in series [1] was -136 kJ/mol. The Tm in series [2] is 50.1 °C.

In the case of GCAAGGCGAAAGCTTTGC ((((.((....)).)))), in series [1], the folding enthalpy is -163 kJ/mol. Also, the Tm in series [2] is 63.9 °C.

GTAGGCTCGAAAGAGTAC (((..(((....)))))): the folding enthalpy in series [1] was -44.1 kJ/mol. For the same sequence, the Tm in series [2] stood at 29.2 °C.

Turning to GGGTTCCGAAAGGATCCC (((.(((....))).))), the folding enthalpy in series [1] is -176 kJ/mol. The Tm in series [2] was determined as 55.9 °C.
